STAT3 inh: inhibitors of IL-6 induced STAT3 signaling; inhibition, % at 5.5 µM; U3A cells, IL-6 STAT3-luciferase reporter, luminescence; host cell line lacks STAT1; 0.89% of 190,000 active;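 active = inhibition above the mean inhibition across all screened compounds plus 3 SD, cut at about 44% in these data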;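 note: 0% = DMSO only wells and 100% = 100 µM nifuroxazide control wells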
STAT1 act-1: activators of IFN-gamma induced STAT1 signaling | NIH 3T3 STAT1-luciferase reporter, luminescence; 100% = IFN-gamma alone, no compound | activation (% of control), % at 5.5 µM | 2.6% of 200,000 active | AID 932;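 active = activation above the screen-wide mean activation plus 3 SD, cut at about 130% in these data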;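 note: raw ratio to IFN-gamma control signal so 100% means no change and 0% no light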
APP 5'UTR act: activates APP 5'UTR luciferase reporter; 1% of 190,000 active; SH-SY5Y APP 5'UTR luciferase reporter, luminescence; zero percent = DMSO vehicle wells; activation, % at 2 µM;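 active = activation above a set limit, based on mean plus 3 SD of controls, cut at about 140% in these data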
NF-kB expr up: NF-kB expression increase, human neuronal cells; 1.6% of 190,000 active; NF-kB reporter expression; hits give high values; fold change at 12.5 µM; AID 1239; in the data active = fold change above about 3.3
STAT1 inh: reduces IFN-gamma driven STAT1 reporter signal; inhibition, % at 5.5 µM; NIH 3T3 STAT1-luciferase reporter, luminescence; 0.35% of 200,000 active;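 active = inhibition above a set limit, the mean inhibition across all tested compounds plus 3 SD, cut at about 34% in these data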;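 note: 0% = IFN-gamma with DMSO and 100% = IFN-gamma with 300 µM nifuroxazide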
STAT3 act-1: increases IL-6 driven STAT3 reporter signal | AID 871 | activation (% of control), % at 5.6 µM | 0.91% of 190,000 active | U3A cells, IL-6 STAT3-luciferase reporter, luminescence; 100% = signal with IL-6 EC80 alone;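 active = activation above the screen-wide mean of compound activation plus 3 SD, cut at about 130% in these data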;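 note: 0% = background luminescence of wells with medium and substrate only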
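System – human U3A cells carrying STAT3-luciferase construct · Probe or stimulus – Interleukin-6, 33 ng/mL · Schedule – compound 1 h, then IL-6 6 h at 37 °C · Signal – luminescence from STAT3-driven luciferase reporter · Evaluation – percent of IL-6-only median luminescence · Benchmarks – IL-6-only high control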
STAT3 act-2: confirmation of STAT3 signaling activators; potentiation (% of control), % at 5.7 µM; AID 1267; U3A STAT3-luciferase reporter, IL-6 potentiation, luminescence; U3A cells lack STAT1; 100 means same as IL-6 alone; 64% of 1,200 active; shares compounds with STAT3 act-1;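 active = percent activation of the STAT3 luciferase reporter above a set limit taken from the earlier primary screen, cut at about 130% in these data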;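 note: 0% = background signal of medium plus substrate and 100% = median of IL-6 with DMSO wells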
NFkB act 2: NF-kappaB activation in STAT3 activator counter-screen; shares compounds with STAT3 act-1; human cells, NF-kappaB reporter activation; activation (% of control), % at 5.7 µM; 11% of 1,200 active; AID 1309; in the data active = activation above about 120%;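 note: reporter induced by TNF-alpha stimulation; 100% = median of stimulated DMSO wells and 0% = no signal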
STAT1 act-2: activates STAT1, counter-screen to STAT3 activators; AID 1318; 13% of 1,200 active; NIH 3T3 STAT1-luciferase reporter, IFN-gamma, luminescence; activation (% of control), % at 5.7 µM; shares compounds with STAT3 act-1;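 active = activation above the solvent-only control well mean plus 3 SD, set per screening run, cut at about 120% in these data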;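 note: 100% = IFN-gamma with DMSO median signal so 100% means no change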
Numbers without * were called inactive; . = no result shown. Hits are enriched below; roughly 4.9% of the tested compounds scored in any of these assays.

SMILES | STAT3 inh | STAT1 act-1 | APP 5'UTR act | NF-kB expr up | STAT1 inh | STAT3 act-1 | STAT3 act-2 | NFkB act 2 | STAT1 act-2
CC(=O)c1sc2nc(-c3cccs3)cc(C(F)(F)F)c2c1N | -63 | 97 | 0 | 1.1 | 3 | 162* | 146* | 103 | 96
Cc1cc(C)cc(NC(=O)c2ccc(CSc3nnc(C)s3)cc2)c1 | 9 | 98 | 12 | 1.4 | 2 | 94 | . | . | .
Cc1cc(C)n2nc(C(=O)N3CCN(c4ccc([N+](=O)[O-])cc4)CC3)nc2n1 | 6 | 92 | -26 | 0.94 | 7 | 99 | . | . | .
COc1ccc(C(=O)c2cc([N+](=O)[O-])ccc2N2CCOCC2)cc1 | -74 | 118 | -93 | 3.4* | -20 | 163* | 125 | 172* | 141*
O=C(N/N=C/c1ccc(O)cc1)c1[nH]c2ccc(Br)cc2c1-c1ccccc1 | -45 | 108 | -94 | 2.9 | -8 | 143* | 112 | 165* | 117
COc1ccc(CN2C(=O)NC3(CCCCCC3)C2=O)cc1F | . | . | . | 1.2 | . | . | . | . | .
Cn1c2ccccc2c2cc(C(=O)NNS(=O)(=O)c3ccc(F)cc3)sc21 | -42 | 99 | -9 | 1.2 | 1 | 136* | 127 | 96 | 103
Cc1nc(/N=C(\N)NC(=O)c2ccccc2)nc2ccccc12 | -78 | 102 | 15 | 0.98 | -2 | 177* | 168* | 121* | 116
CCOC(=O)CC(=O)CSc1nc(-c2ccc3c(c2)OCO3)cc(C(F)(F)F)c1C#N | -34 | 93 | 11 | 1.2 | 8 | 140* | 118 | 98 | 93
CC(=O)Nc1ccccc1-c1nn[nH]n1 | -56 | 92 | -40 | 1 | 9 | 151* | 142* | 111 | 100
Cc1cc(C)c2oc(-c3ccc(C)c(NC(=S)NC(=O)/C=C/c4ccco4)c3)nc2c1 | -44 | 94 | 16 | 0.94 | 6 | 151* | 146* | 109 | 103
Cc1c(/C=C/C(=O)c2cccs2)cnn1C | 6 | 104 | 11 | 2.3 | -8 | 98 | . | . | .
O=C(NC(=S)Nc1nc2c(s1)CCCC2)c1ccccc1 | -61 | 121 | 191* | 1.6 | -24 | 148* | 206* | 142* | 200*
CC(=O)c1ccc(Oc2cc(C)nc(N3CCOCC3)n2)cc1 | 0 | 112 | 3 | 1.1 | -13 | 100 | . | . | .
CC1CC(C)CN(C(=O)CSCC(=O)Nc2nc(-c3cccs3)cs2)C1 (centres undefined) | -44 | 90 | 8 | 1.3 | 11 | 136* | 126 | 102 | 98
O=C1NCCN(Cc2ccc(-c3ccccc3)cc2)C1CC(=O)N1CCN(CCO)CC1 (centres undefined) | 6 | 115 | -3 | 1.1 | -18 | 100 | . | . | .
Cc1cc(NC(=O)C2CC2)n(-c2nc3ccccc3s2)n1 | -70 | 117 | -9 | 1.5 | -20 | 160* | 154* | 108 | 112
NS(=O)(=O)c1ccc(NC(=O)/C=C/c2cn(-c3ccccc3)nc2-c2cccc(Cl)c2)cc1 | 15 | 108 | -6 | 1 | -10 | 93 | . | . | .
Cc1cccc2nc(CSc3nc4ccccc4o3)cn12 | 9 | 114 | 24 | 1.4 | -16 | 94 | . | . | .
CN(C)/C=C(\C#N)C(N)=C(C#N)C#N | -1 | 107 | -9 | 1.1 | -8 | 103 | . | . | .
Cc1ccc(/C=C(\C#N)C(=O)N2CCCC2)c(C)c1 | -8 | 104 | 17 | 1.4 | -6 | 108 | . | . | .
Oc1ccccc1-c1cc(-c2cccc(F)c2)n[nH]1 | -51 | 109 | 202* | 9.9* | -10 | 145* | 155* | 140* | 111
CCOC(=O)c1c(C)[nH]c(C(=O)COC(=O)CCSc2ccccc2)c1C | -9 | 115 | 39 | 1.2 | -16 | 109 | . | . | .
O=C(c1cc(N2C(=O)C3C4CCC(C4)C3C2=O)ccc1Cl)N1CCN(c2ccccc2F)CC1 (centres undefined) | -4 | 104 | 10 | 1.1 | -5 | 101 | . | . | .
CSc1ccccc1NC(=O)Cn1nnc(-c2ccc(S(C)(=O)=O)cc2)n1 | 6 | 102 | -17 | 1.2 | -2 | 97 | . | . | .
SMILES | STAT3 inh | STAT1 act-1 | APP 5'UTR act | NF-kB expr up | STAT1 inh | STAT3 act-1 | STAT3 act-2 | NFkB act 2 | STAT1 act-2
CC(C)N(C(=O)COC(=O)c1ccc([N+](=O)[O-])cc1)c1ccccc1 | 3 | 96 | -13 | 1 | 4 | 100 | . | . | .
CCCCOc1ccc(C2(C)CC(=O)NC2=O)cc1 (centres undefined) | 5 | 108 | 33 | 1.4 | -11 | 99 | . | . | .
COc1cc(/C=N/Nc2snc(SC)c2C#N)ccc1O | -48 | 91 | -83 | 1.2 | 10 | 148* | 136* | 96 | 89
C/C(=N\Nc1ccc(Cl)c(C(=O)O)c1)c1cc2ccccc2o1 | 11 | 114 | 11 | 0.99 | -16 | 97 | . | . | .
O=C1C(C=NCc2ccco2)=C(O)c2ccccc21 | -41 | 119 | 98 | 1.9 | -19 | 141* | 187* | 135* | 164*
O=C(c1ccccc1)c1ccc(C(=O)N2CCN(c3ccc(F)cc3)CC2)o1 | 23 | 84 | 10 | 1.1 | 17 | 88 | . | . | .
COc1cccc(Nc2c3c(nc4c(-c5ccccc5)c(C)nn24)CCC3)c1 | 15 | 94 | 4 | 0.74 | 6 | 90 | . | . | .
c1ccc(CSc2nnc(-c3ccncc3)o2)cc1 | 9 | 120 | 1 | 1.1 | -21 | 92 | . | . | .
Cc1occc1-c1nnc(SCC(=O)c2c[nH]c3ccccc23)n1C | -51 | 92 | 2 | 0.97 | 9 | 145* | 123 | 103 | 93
Cc1ccccc1OCc1n[nH]c(=S)n1-c1ccccc1 | 9 | 106 | 8 | 1.1 | -8 | 97 | . | . | .
c1ccc(CCC2CCCCN2Cc2nc(-c3ccc4c(c3)OCO4)no2)nc1 (centres undefined) | 6 | 105 | -7 | 1.2 | -8 | 99 | . | . | .
OC(COCc1cccs1)CN1CCN(c2cccc(Cl)c2)CC1 (centres undefined) | 12 | 91 | 7 | 0.83 | 10 | 90 | . | . | .
COC(=O)c1ccccc1S(=O)(=O)Nc1ccc2cn[nH]c2c1 | -47 | 107 | 9 | 1.1 | -8 | 143* | 129 | 106 | 103
COC(=O)C1=C(C)OC(N)=C(C#N)C1c1cc2cc(C)ccc2nc1Cl (centres undefined) | 8 | 94 | -2 | 1.3 | 5 | 97 | . | . | .
Cc1cc(C(=O)CSc2nnnn2C)c(C)n1CCc1ccc(F)cc1 | 7 | 103 | -6 | 1.6 | -3 | 100 | . | . | .
Cc1c(C(=O)Nc2ccc(Cl)cn2)oc2ccccc12 | -109 | 106 | -2 | 2 | -14 | 195* | 197* | 134* | 138*
Cc1ccc2oc(-c3cccc(NC(=S)NC(=O)/C=C/c4ccco4)c3)nc2c1 | -37 | 110 | 16 | 0.49 | -11 | 138* | 130 | 109 | 123*

Screening data (PubChem BioAssay)
